Measured values taken from ChEMBL document CHEMBL1629474, “Massive screening yields novel and selective Trypanosoma cruzi triosephosphate isomerase dimer-interface-irreversible inhibitors with anti-trypanosomal activity” (Eur J Med Chem, 2010).
Calls of active or inactive are those of the source. The rule behind the calls is not given here.

Tests used:
Trypanosoma cruzi = assay: Antiparasitic activity against Trypanosoma cruzi T2 epimastigotes assessed as growth inhibition at 25 uM after 5 days; type: functional
Outline: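 Late-log epimastigotes were grown axenically at 28 °C in BHI-tryptose with 5% fetal calf serum and seeded at 2×10^6/mL in medium containing compound (DMSO stock; final DMSO ≤1%, 1% DMSO control). Growth was read as A590 at day 0 and day 5. Inhibition = {1 − [(Ap − A0p)/(Ac − A0c)]} × 100. Means of two experiments.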

[1] = target: Triosephosphate isomerase, glycosomal (Trypanosoma cruzi) (UniProt P52270); assay: Inhibition of Trypanosoma cruzi triosephosphate isomerase at 400 uM after 2 hrs
Chain of Triosephosphate isomerase, glycosomal (Trypanosoma cruzi) (P52270 whole entry): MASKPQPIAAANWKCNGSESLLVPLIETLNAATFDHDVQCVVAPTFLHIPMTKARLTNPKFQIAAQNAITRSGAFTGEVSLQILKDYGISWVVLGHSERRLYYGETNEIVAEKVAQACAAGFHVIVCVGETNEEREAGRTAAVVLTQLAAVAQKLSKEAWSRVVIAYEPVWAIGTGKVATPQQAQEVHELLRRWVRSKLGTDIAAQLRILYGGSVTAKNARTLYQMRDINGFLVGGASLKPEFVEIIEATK
Outline: (§1)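 Recombinant E. coli-expressed enzyme, dialyzed into 100 mM triethanolamine/10 mM EDTA pH 7.4, was incubated with compound (DMSO stock) in 100 mM triethanolamine, 10 mM EDTA, pH 7.4, 10% DMSO at 36 °C for 2 h. An aliquot was then assayed for activity (glyceraldehyde 3-phosphate to dihydroxyacetone phosphate, α-glycerol phosphate dehydrogenase-coupled) with 5 ng enzyme. Irreversible inhibition was scored as loss of activity; means of two experiments.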

[2] = target: Triosephosphate isomerase, glycosomal (Trypanosoma cruzi) (UniProt P52270); assay: Inhibition of Trypanosoma cruzi triosephosphate isomerase at 100 uM after 2 hrs; outline: as §1
[3] = Selectivity for Trypanosoma cruzi triosephosphate isomerase over human triosephosphate isomerase

| Structure (SMILES) | Activity (Trypanosoma cruzi) | inhibition [1] | inhibition [2] | Ratio [3] |
| --- | --- | --- | --- | --- |
| O=S(=O)(c1ccccc1)c1no[n+]([O-])c1S(=O)(=O)c1ccccc1 | Active | 93% | 35% | > 4 |
| CCCCNC(=O)N/N=C/c1ccc([N+](=O)[O-])o1 | Active | 0% | 17% | > 4 |
| C=CCNC(=S)N/N=C\c1ccccc1OCc1ccc2no[n+]([O-])c2c1 | Active | 75% | 45% | > 4 |
| CCOC(=O)c1nc(-c2cc(C(C)(C)C)c(O)c(C(C)(C)C)c2)ns1 | Active | 87% | 65% | > 4 |
| Nc1ccc(-c2ccccc2)cc1[N+](=O)[O-] | – | 93% | 47% | > 4 |
| CCCCNC(=O)N/N=C/c1c(-c2ccccc2)no[n+]1[O-] | Active | 27% | – | > 4 |
| COCCNC(=O)N/N=C/c1ccc([N+](=O)[O-])s1 | Active | 15% | – | > 4 |
| O=S(=O)(/C=C\c1ccc2no[n+]([O-])c2c1)c1ccccc1 | Active | 51% | – | > 4 |
| CN(C)CCCNS(=O)(=O)NCCCN(C)C | Active | 0% | – | > 4 |
| CC1(C)[N+]([O-])=c2ccc(C3OCCO3)cc2=[N+]1[O-] | Active | 36% | – | > 4 |
| COC(=O)N/N=C/c1ccc2nonc2c1 | Active | 16% | – | > 4 |
| COc1ccc(/C=C/c2c(C)nnc[n+]2[O-])cc1 | Active | 11% | – | > 4 |
| O=Cc1ccc(OCc2ccc3no[n+]([O-])c3c2)cc1 | Active | 0% | – | > 4 |
| O=[N+]([O-])c1ccc2c(c1)c(OCc1ccccc1)nn2CCCCCN1CCCCC1 | Active | 0% | – | > 4 |
| O=C(N/N=C/c1ccc([N+](=O)[O-])s1)N1CCOCC1 | Active | 5% | – | > 4 |
| O=C(Oc1ccccc1)N1CCOCC1 | Active | 26% | – | > 4 |
| C=CCNC(=S)N/N=C/c1ccc2c(c1)=[N+]([O-])C(C)(C)[N+]=2[O-] | Active | 33% | – | > 4 |
| C/C(=C\c1ccc(N(C)C)cc1)[N+](=O)[O-] | Active | 24% | – | > 4 |
| Cc1c(C=O)no[n+]1[O-] | Active | 27% | – | > 4 |
| [O-][n+]1onc(-c2ccccc2)c1CN1CCSCC1 | Active | 47% | – | > 4 |
| [O-][n+]1onc2ccc(/C=N/NC(=S)Nc3ccccc3)cc21 | Active | 60% | – | > 4 |
| COc1ccc(/C=C/c2c(C)[n+]([O-])nc[n+]2[O-])cc1 | Active | 27% | – | > 4 |
| CN(CCCN(C)Cc1cccc2ccccc12)Cc1cccc2ccccc12 | Active | 55% | – | > 4 |
| [O-][n+]1onc2ccc(/C=N/N=C/c3ccccc3O)cc21 | Active | 24% | – | > 4 |
| O=C(O)c1ccc(/C=C\c2ccc3no[n+]([O-])c3c2)cc1 | Active | 6% | – | > 4 |
| CCOC(=O)CN(Cc1ccc(OC)cc1)c1ccc([N+](=O)[O-])cc1[N+](=O)[O-] | Active | 10% | – | > 4 |

| Structure (SMILES) | Activity (Trypanosoma cruzi) | inhibition [1] | inhibition [2] | Ratio [3] |
| --- | --- | --- | --- | --- |
| [O-][n+]1onc(-c2ccccc2)c1CN1CCN(c2ccccc2)CC1 | Active | 27% | – | > 4 |
| O=Cc1cccc(OCCCN2C(=O)c3ccccc3C2=O)c1 | Active | 0% | – | > 4 |
| Cc1ccc(S(=O)(=O)NCc2ccco2)cc1 | Active | 8% | – | > 4 |
| [O-][n+]1onc2ccc(C=Cc3ccccc3F)cc21 | Active | 9% | – | > 4 |
| Nc1ccc2c(c1)[n+]([O-])c1cc(Br)ccc1[n+]2[O-] | Active | 59% | – | > 4 |
| O=[N+]([O-])c1ccc(N2CCOCC2)c([N+](=O)[O-])c1 | Active | 19% | – | > 4 |
| [O-][n+]1onc2ccc(CBr)cc21 | Active | 10% | – | > 4 |
| Cc1ccc(-n2cc(C)[n+]([O-])c2)cc1 | Active | 13% | – | > 4 |
| [O-][n+]1onc2ccc(/C=N/O)cc21 | Active | 27% | – | > 4 |
| CCCN(CCCCCn1nc(OCc2ccccc2)c2cc([N+](=O)[O-])ccc21)CCC(C)C1CC=C(C)CC1 (configuration not stated) | Active | 11% | – | > 4 |
| N#Cc1c2ccccc2[n+]([O-])n1-c1ccc2ccccc2c1 | Active | 19% | – | > 4 |
| CCCCCCCNC(=O)N/N=C/c1ccc([N+](=O)[O-])o1 | Active | 60% | – | > 4 |
| CCCCCCN/N=C/c1no[n+]([O-])c1C | Active | 55% | – | > 4 |
| CCCCCCNC(=O)N/N=C/c1ccc2no[n+]([O-])c2c1 | Active | 43% | – | > 4 |
| O=Cc1ccc2no[n+]([O-])c2c1 | Active | 14% | – | > 4 |
| [O-][N+]1=c2ccc(Br)cc2=[N+]([O-])C12CCCC2 | Active | 23% | – | > 4 |
| O=C(/C=C/c1ccccc1)c1ccccc1O | Active | 15% | – | > 4 |
| C=C(C)CNC(=O)N/N=C/c1ccc([N+](=O)[O-])o1 | Active | 6% | – | > 4 |
| [O-][n+]1onc(-c2ccccc2)c1CCl | Active | 65% | – | > 4 |
| O=S(=O)(NCc1ccccc1)NCc1ccccc1 | Active | 76% | – | > 4 |
| Cc1ccc2c(c1)[n+]([O-])c(C)n2O | Active | 6% | – | > 4 |
| Cc1n(O)c2ccc(Br)cc2[n+]1[O-] | Active | 4% | – | > 4 |
| COc1ccc(C(=O)/C=C/c2ccc3no[n+]([O-])c3c2)cc1 | Active | 45% | – | > 4 |
| CCOC(=O)c1c(-c2ccccc2)[n+]([O-])c2ccc(CN3CCN(C/C=C/c4ccccc4)CC3)cc2[n+]1[O-] | Active | 12% | – | > 4 |
| O=[N+]([O-])c1ccc2c(c1)[n+]([O-])c1n2CCOC1 | Active | 14% | – | > 4 |
